Sampled rows, rich in hits. Any-hit rate of the full collection: about 2.9%.
DENV2 CPE rescue: DENV2-induced cell death inhibition; DENV2-infected cells, cytopathic effect rescue, plate reader; CPE inhibition, % at 9.99 µM; 350,000 compounds, 1.7% hits; AID 651640; in the data active = CPE inhibition above about 20%, passing the limit was not always enough; tested in BHK-21 cells;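 note: 0% = median of neutral control wells and 100% = median of positive control wells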
SIRT5 block: inhibitors of human sirtuin-5 desuccinylase | Q9NXA8 | Purified SirT5, succinyl-peptide AMC, trypsin-coupled fluorescence | inhibition, % at 15 µM | 330,000 compounds, 1.1% hits | AID 652115; in the data active = inhibition above about 15%
Target sequence (Q9NXA8 whole entry, looked up): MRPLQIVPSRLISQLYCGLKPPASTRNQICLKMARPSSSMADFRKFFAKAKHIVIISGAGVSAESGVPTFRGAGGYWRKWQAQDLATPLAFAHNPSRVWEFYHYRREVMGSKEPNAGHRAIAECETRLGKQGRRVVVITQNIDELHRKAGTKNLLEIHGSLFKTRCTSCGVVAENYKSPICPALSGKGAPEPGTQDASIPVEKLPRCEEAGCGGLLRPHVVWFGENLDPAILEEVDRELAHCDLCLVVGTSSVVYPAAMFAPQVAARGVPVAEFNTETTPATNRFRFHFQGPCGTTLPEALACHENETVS
Statin myotox sup: suppression of simvastatin myotoxicity; 330,000 compounds, 0.78% hits; C2C12 myotubes + simvastatin, ATP luminescence, 48 h; scaled: DMSO 0, geranylgeraniol control 100; rescue of ATP level, % at 7.49 µM;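 active = mean ATP rescue above about 67%, or every replicate alone reaching that limit, limit read from the data, passing the limit was not always enough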;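 note: myotubes were challenged with 10 µM simvastatin during compound exposure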
PGC1a acetyl inh: modulators of PGC1a acetylation. 350,000 compounds, 0.17% hits. U2OS PGC1a acetylation, AlphaScreen anti-acetyl-lysine; with virally co-expressed GCN5 acetyltransferase. AID 651687. inhibition, % at 15.6 µM;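 active = every replicate shows inhibition of at least 40%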;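 note: 0% = neutral control wells and 100% = positive control wells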
S100A4 inh HTS: inhibitors of human S100A4 binding to myosin IIA peptide. inhibition, % at 10.7 µM. 360,000 compounds, 0.14% hits. S100A4/TAMRA-MyoIIA peptide fluorescence polarization. P26447;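 active = mean inhibition of at least 70% across replicates, with every replicate also reaching that level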
Target sequence (P26447 whole entry, looked up): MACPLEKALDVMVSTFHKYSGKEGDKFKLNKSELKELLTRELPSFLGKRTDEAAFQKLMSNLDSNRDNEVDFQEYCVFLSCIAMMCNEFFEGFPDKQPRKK
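Test system – S100A4 monomer (human) · Compound – single-point compound testing · Schedule – 5 min incubation before reading · Probe or stimulus – TAMRA-labelled myosin IIA heavy-chain peptide probe, 5 nM · Benchmarks – neutral control DMSO, positive control TFP · Medium – Calcium-containing HEPES buffer, pH 7.2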
Starred values were filed as active, the others as inactive; . = not tested or not shown; ! = not active in a repeat.

SMILES	DENV2 CPE rescue	SIRT5 block	Statin myotox sup	PGC1a acetyl inh	S100A4 inh HTS
COC(=O)c1ccc2nc3c(cc2c1)[C@@H]1CCN2C(=O)CCC[C@H](C3)[C@H]12	-12	0	19	-15	-1
CCC(=O)Nc1ccc2c(c1)C(=O)N(C)[C@H]1CC[C@H](CC(=O)NC3CCCC3)O[C@H]1CO2	-10	-12	9	-4	-8
C[C@H]1CN([C@@H](C)CO)S(=O)(=O)c2ccc(C3=CCCCC3)cc2O[C@@H]1CN(C)C(=O)c1ccccc1	-9	6	-59	-9	-2
COc1ccc(C(=O)N2C[C@H]3[C@@H](c4ccccc42)[C@@H](CO)N3C(=O)NC(C)C)cc1	14	0	-8	1	-3
C[C@H]1CN([C@@H](C)CO)C(=O)Cc2cc(NS(=O)(=O)c3ccc(Cl)cc3)ccc2O[C@H]1CN(C)C(=O)NC1CCCCC1	32*	0	-2	0	0
CC(=O)CC(=O)O[C@@H]1C=C[C@H](NC(=O)OC(C)(C)C)C1	29*	.	.	.	-3
COc1ccccc1OCC(=O)Nc1ccc(N2CCOCC2)cc1N1CCOCC1	29*	-1	-3	-10	-6
CCCCC(=O)Nc1ccc(NC(=O)c2cccs2)cn1	.	.	.	49*	.
Cn1c(=N)n(CC(=O)c2ccc(Br)cc2)c2ccccc21	66*	-2	.	.	2
CCOCCOC(=O)C(C)Oc1ccc(Oc2nc(Cl)ccc2Cl)cc1 (centres undefined)	2	-5	.	88*	8
CN1C(=O)c2cc(NC(=O)c3cccc(F)c3)ccc2OC[C@H]2O[C@H](CC(=O)N3CCc4ccccc4C3)CC[C@@H]21	78*	-2	-51	-12	-5
Cc1ccc2nc(-c3cccc(Br)c3)c(Cc3cccc(Cl)c3)n2c1	54*	-1	5	-10	-5
O=S(=O)(N[C@H]1CC[C@@H](CCn2cc(-c3cccnc3)nn2)O[C@H]1CO)c1ccccc1	28*	11	-4	8	15
CC(C)NC(=O)N[C@@H]1CC[C@H](CCn2cc(-c3ccc(F)cc3)nn2)O[C@H]1CO	2	1	-13	-6	1
C[C@H](CO)N1C[C@H](C)[C@H](CN(C)S(=O)(=O)c2ccc(Cl)cc2)OCc2cnnn2CCCC1=O	-8	15*!	7	-2	-6
C[C@H]1CN([C@@H](C)CO)S(=O)(=O)c2ccc(C#CC3CC3)cc2O[C@H]1CN(C)C(=O)Nc1cc(F)ccc1F	.	.	90*	-10	.
CO[C@H]1CN(C)C(=O)c2cc(NC(=O)c3ccccc3F)ccc2OC[C@H](C)NC[C@@H]1C	9	25*	10	1	-7
C[C@@H]1CN([C@@H](C)CO)C(=O)Cc2cc(NC(=O)Nc3ccccc3)ccc2O[C@@H]1CN(C)Cc1ccc(-c2ccccc2)cc1	1	5	-21	1	5
COCC#Cc1ccc2c(c1)O[C@H](CN(C)C(=O)C1CC1)[C@@H](C)CN([C@H](C)CO)S2(=O)=O	-8	-4	10	-2	-14
COc1ccc(C2/C=C\CN(Cc3ccncc3)CC(=O)N2Cc2ccc(F)cc2)cc1 (centres undefined)	6	16*	-1	-11	5
CCc1nnc(SCC(=O)Nc2ccc(C(C)=O)cc2)nc1CC	.	.	113*	14	.
CCCNC(=O)N1[C@H](C#N)[C@@H](c2ccccc2C2=CCCC2)[C@@H]1CO	23*	2	.	-25	3
COc1cccc(C(=O)Nc2ccc3c(c2)OC[C@H](C)N(C(C)=O)C[C@H](C)[C@@H](OC)CN(C)C3=O)c1	6	4	1	-6	-1
C[C@@H]1CN([C@H](C)CO)C(=O)c2cc(-c3cccc(F)c3)cnc2O[C@@H]1CN(C)Cc1ccccc1	1	-2	19	10	-3
N#Cc1ccc(-c2ccc([C@H]3[C@@H](CO)N4CCCCN(S(=O)(=O)c5ccccc5)C[C@@H]34)cc2)cc1	46*	4	.	-6	23
Cc1nc2scc(C)n2c(=O)c1S(=O)(=O)Nc1ccc(N2CCN(C(=O)C(C)C)CC2)cc1	51*	10	8	0	0
